Measurements as given in ChEMBL document CHEMBL4350958, “Rational Design of Short Peptide Variants by Using Kunitzin-RE, an Amphibian-Derived Bioactivity Peptide, for Acquired Potent Broad-Spectrum Antimicrobial and Improved Therapeutic Potential of Commensalism Coinfection of Pathogens” (J Med Chem, 2019).
≈ marks a conversion by molar mass, not a printed value.

Tests used:
[1] = tested on: Escherichia coli; test: Antibacterial activity against Escherichia coli ATCC 25922 measured after 18 to 24 hrs in presence of CaCl2; assay type: functional
[2] = tested on: Staphylococcus aureus; test: Antibacterial activity against Staphylococcus aureus ATCC 29213 measured after 18 to 24 hrs in presence of CaCl2; assay type: functional
[3] = tested on: Escherichia coli; test: Antibacterial activity against Escherichia coli ATCC 25922 measured after 18 to 24 hrs in presence of MgCl2; assay type: functional
[4] = tested on: Escherichia coli; test: Antibacterial activity against Escherichia coli ATCC 25922 measured after 18 to 24 hrs in presence of KCl; assay type: functional
[5] = tested on: Staphylococcus aureus; test: Antibacterial activity against Staphylococcus aureus ATCC 29213 measured after 18 to 24 hrs in presence of MgCl2; assay type: functional
[6] = tested on: Candida albicans; test: Antifungal activity against Candida albicans cgmcc2.2086 measured after 48 hrs in presence of ZnCl by broth microdilution method; assay type: functional
[7] = tested on: Candida albicans; test: Antifungal activity against Candida albicans cgmcc2.2086 measured after 48 hrs in presence of CaCl by broth microdilution method; assay type: functional
[8] = Cytotoxicity against mouse RAW264.7 cells assessed as cell viability at 2 to 64 uM measured after 18 to 24 hrs by MTT assay relative to control; assay type: cell-based; details: RAW264.7 cells, read-out: Activity
In short: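 MTT assay: RAW264.7 cells seeded at 1.0–2.0×10^4 per well and exposed to peptide (2–64 µM) for 18–24 h at 37 °C in 5% CO2. MTT (0.5 mg/mL) added for 4 h, formazan dissolved in DMSO, read at 570 nm. At least three independent experiments with triplicate wells.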

[9] = tested on: Escherichia coli; test: Antibacterial activity against Escherichia coli UB1005 measured after 24 hrs; assay type: functional
In short: (§1)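 Broth microdilution adapted from NCCLS. Mid-log bacteria were diluted in MHB to a final (0.5–1) × 10^5 CFU mL−1. Peptides were serially diluted in 0.2% BSA and mixed with an equal volume of cells. After 24 h at 37 °C, MIC was read at A492 as the lowest concentration inhibiting 95% of growth. At least three independent experiments, each with three technical replicates.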

[10] = tested on: Staphylococcus epidermidis; test: Bactericidal activity against Staphylococcus epidermidis ATCC 12228 incubated for 24 hrs followed by replating on agar plate and measured after overnight incubation; assay type: functional; details: for MBC: ATCC 12228, 24 h, read-out: MBC>99.9
In short: (§2)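 Mid-log bacteria diluted in MHB to (0.5–1) × 10^5 CFU/mL and mixed 1:1 with peptide serially diluted in 0.2% BSA. After 24 h at 37 °C, 50 μL of each mixture was plated on agar and incubated overnight. MBC taken as the lowest concentration killing >99.9% of cells. At least three independent experiments, each with three technical replicates.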

[11] = Conformational stability in 50% trifluoro-ethyl alcohol assessed as alpha-helical structural propensity by measuring absorption spectra at minimum dichroic band at 35 uM by CD spectra analysis; assay type: physicochemical
In short: (§3)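 CD spectra from 190 to 250 nm of peptide at 35 μM in 10 mM PBS, 30 mM SDS micelles or 50% TFE, recorded in a 1.0-mm quartz cell. Ellipticity was converted to mean residue ellipticity. Three independent scans, each averaged over more than 3 runs.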

[12] = tested on: Escherichia coli; test: Bactericidal activity against Escherichia coli K88 incubated for 24 hrs followed by replating on agar plate and measured after overnight incubation; assay type: functional; details: for MBC: K88, 24 h, read-out: MBC>99.9; in short: as §2
[13] = tested on: Escherichia coli; test: Antibacterial activity against Escherichia coli K99 measured after 24 hrs; assay type: functional; in short: as §1
[14] = tested on: Escherichia coli; test: Antibacterial activity against Escherichia coli 078 measured after 24 hrs; assay type: functional; in short: as §1
[15] = tested on: Staphylococcus aureus; test: Antibacterial activity against Staphylococcus aureus ATCC 29213 measured after 24 hrs; assay type: functional
In short: (§4)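 Broth microdilution modified from NCCLS. Mid-log bacteria at (0.5–1) × 10^5 CFU mL−1 in MHB, mixed with peptides serially diluted in 0.2% BSA. Incubated 24 h at 37 °C, read at A492. MIC taken as lowest concentration giving 95% growth inhibition. At least three independent experiments, each with three technical replicates.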

[16] = Antibacterial activity against Salmonella pullorum ATCC 7913 measured after 24 hrs; assay type: functional, Salmonella enterica subsp. enterica serovar Pullorum; details: Salmonella enterica, ATCC 7913, 24 h; in short: as §1
[17] = Therapeutic index, ratio of MHC10 for hemolytic activity in human RBC to MIC95 against Staphylococcus aureus ATCC 29213; assay type: toxicity; details: human red blood cells (erythrocytes), read-out: TI
In short: (§5)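 Therapeutic index = MHC divided by MIC. MHC is the lowest concentration giving >10% lysis of human RBC (1 h, 37 °C, 1-128 µM, A576). MIC is 95% growth inhibition by broth microdilution: bacteria in MHB 24 h at 37 °C; Candida in MOPS-buffered RPMI 1640 at (0.5–1) × 10^3 CFU mL−1, 48 h at 28 °C.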

[18] = Therapeutic index, ratio of MHC10 for hemolytic activity in human RBC to MIC95 against methicillin-resistant Staphylococcus aureus ATCC 43300; assay type: toxicity; details: human red blood cells (erythrocytes), read-out: TI; in short: as §5
[19] = Therapeutic index, ratio of MHC10 for hemolytic activity in human RBC to MIC95 against Candida tropicalis cgmcc2.1975; assay type: toxicity; details: human red blood cells (erythrocytes), read-out: TI; in short: as §5
[20] = tested on: Staphylococcus aureus; test: Antibacterial activity against Staphylococcus aureus ATCC 29213 measured after 18 to 24 hrs in presence of FeCl3; assay type: functional
[21] = tested on: Staphylococcus aureus; test: Antibacterial activity against Staphylococcus aureus ATCC 25923 measured after 24 hrs; assay type: functional; in short: as §4
[22] = tested on: Staphylococcus aureus; test: Antibacterial activity against Staphylococcus aureus ATCC 29213 measured after 18 to 24 hrs in presence of NaCl; assay type: functional
[23] = tested on: Pseudomonas aeruginosa; test: Bactericidal activity against Pseudomonas aeruginosa ATCC 27853 incubated for 24 hrs followed by replating on agar plate and measured after overnight incubation; assay type: functional; details: for MBC: ATCC 27853, 24 h, read-out: MBC>99.9; in short: as §2
[24] = tested on: Candida albicans; test: Antifungal activity against Candida albicans cgmcc2.2086 measured after 48 hrs in presence of NH4Cl by broth microdilution method; assay type: functional
[25] = Conformational stability in pH 7.4 sodium phosphate buffer assessed as absorption spectra at minimum dichroic band at 35 uM by CD spectra analysis; assay type: physicochemical; details: pH 7.4, 35 µM; in short: as §3
[26] = tested on: Candida albicans; test: Antifungal activity against Candida albicans cgmcc2.2086 measured after 48 hrs in presence of NaCl by broth microdilution method; assay type: functional
[27] = tested on: Escherichia coli; test: Antibacterial activity against Escherichia coli K88 measured after 24 hrs; assay type: functional; in short: as §1
[28] = Therapeutic index, ratio of MHC10 for hemolytic activity in human RBC to MIC95 against Escherichia coli ATCC 25922; assay type: toxicity; details: human red blood cells (erythrocytes), pooled result: one value given for 9 cell lines, strains, targets or settings, read-out: TI; in short: as §5

| Compound | MIC95 [1] | MIC95 [2] | MIC95 [3] | MIC95 [4] | MIC95 [5] | MIC95 ([6]; cgmcc2.2086, 48 h) | MIC95 ([7]; cgmcc2.2086, 48 h) | MIC95 ([9]; UB1005, 24 h) | MBC [10] | MBC [12] | MIC95 ([13]; K99, 24 h) | MIC95 ([14]; Escherichia coli, 078, 24 h) | MIC95 ([15]; ATCC 29213, 24 h) | MIC95 [16] | selectivity ratio [17] | selectivity ratio [18] | selectivity ratio [19] | MIC95 [20] | MIC95 ([21]; ATCC 25923, 24 h) | MIC95 [22] | further results |
| --- | --- | --- | --- | --- | --- | --- | --- | --- | --- | --- | --- | --- | --- | --- | --- | --- | --- | --- | --- | --- | --- |
| H-AARIILRYRFR-NH2 | > 128 µM | 64 µM | 64 µM | 32 µM | 8 µM | 64 µM | 128 µM | 4 µM | 4 µM | 8 µM | 4 µM | 4 µM | 4 µM | 4 µM | 64 | 64 | 8 | 4 µM | 8 µM | > 128 µM | viability at up to 64 µM [8]: 90 to 100%; Activity [11]: 208 to 222 nm; MBC [23]: 64 µM; MIC95 ([24]; cgmcc2.2086, 48 h): 64 µM; Wavelength of minimum CD band [25]: 200 nm; MIC95 ([26]; cgmcc2.2086, 48 h): 128 µM; MIC95 ([27]; K88, 24 h): 4 µM; selectivity ratio [28]: 47 |
| CC[C@H](C)[C@H](NC(=O)CN)C(=O)NCC(=O)N[C@@H](C)C(=O)N[C@H](C(=O)N[C@@H](CC(C)C)C(=O)N[C@@H](CCCCN)C(=O)N[C@H](C(=O)N[C@@H](CC(C)C)C(=O)N[C@H](C(=O)N[C@H](C(=O)NCC(=O)N[C@@H](CC(C)C)C(=O)N1CCC[C@H]1C(=O)N[C@@H](C)C(=O)N[C@@H](CC(C)C)C(=O)N[C@H](C(=O)N[C@@H](CO)C(=O)N[C@@H](Cc1c[nH]c2ccccc12)C(=O)N[C@H](C(=O)N[C@@H](CCCCN)C(=O)N[C@@H](CCCNC(=N)N)C(=O)N[C@@H](CCCCN)C(=O)N[C@@H](CCCNC(=N)N)C(=O)N[C@@H](CCC(N)=O)C(=O)N[C@@H](CCC(N)=O)C(N)=O)[C@@H](C)CC)[C@@H](C)CC)[C@@H](C)O)[C@@H](C)O)C(C)C)C(C)C [MELITTIN] | 8 µM | 8 µM | 4 µM | 2 µM | 4 µM | 4 µM | 8 µM | 2 µM (≈ 5.69 µg/mL) | 4 µM (≈ 11.4 µg/mL) | 2 µM (≈ 5.69 µg/mL) | 2 µM (≈ 5.69 µg/mL) | 2 µM (≈ 5.69 µg/mL) | 4 µM (≈ 11.4 µg/mL) | 2 µM (≈ 5.69 µg/mL) | 0.35 | 0.35 | 0.32 | 4 µM | 8 µM (≈ 22.8 µg/mL) | 8 µM | MBC [23]: 4 µM (≈ 11.4 µg/mL); MIC95 ([24]; cgmcc2.2086, 48 h): 4 µM; MIC95 ([26]; cgmcc2.2086, 48 h): 8 µM; MIC95 ([27]; K88, 24 h): 1 µM (≈ 2.85 µg/mL); selectivity ratio [28]: 0.54 |
| H-AARIILRFRFR-NH2 | 32 µM | 4 µM | 32 µM | 16 µM | 2 µM | 8 µM | 64 µM | 4 µM | 4 µM | 8 µM | 2 µM | 4 µM | 2 µM | 4 µM | 128 | 128 | 50.8 | 4 µM | 2 µM | 32 µM | viability at up to 64 µM [8]: 90 to 100%; Activity [11]: 208 to 222 nm; MIC95 ([24]; cgmcc2.2086, 48 h): 4 µM; Wavelength of minimum CD band [25]: 200 nm; MIC95 ([26]; cgmcc2.2086, 48 h): 32 µM; MIC95 ([27]; K88, 24 h): 4 µM; selectivity ratio [28]: 43.5 |
| POLYMYXIN B | 16 µM | 64 µM | 1 µM | 2 µM | 32 µM |  |  |  |  |  |  |  |  |  |  |  |  | 32 µM |  | 64 µM | MIC95 [6]: 32 µM; MIC95 [7]: > 128 µM; MIC95 [9]: 1 µM; MBC>99.9 [10]: 64 µM; MBC>99.9 [12]: 1 µM; MIC95 [13]: 1 µM; MIC95 [14]: 1 µM; MIC95 [15]: 32 µM; MIC95 [21]: 64 µM; MBC>99.9 [23]: 4 µM; MIC95 [24]: 32 µM; MIC95 [26]: 128 µM; MIC95 [27]: 0.5 µM |
